In ChEMBL document CHEMBL4680103, “In Vitro and in Vivo Anti-Trypanosoma cruzi Activity of New Arylamine Mannich Base-Type Derivatives” (J Med Chem, 2016):

What was measured:
[1] = tested on: Trypanosoma cruzi; experiment: Antitrypanosomal activity against Trypanosoma cruzi Arequipa epimastigote forms incubated for 72 hrs by hemocytometry; type: functional, organism-based
How it was run: (§1)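 Epimastigotes grown in MTL medium with 10% inactivated FBS at 28 °C. Compounds were dissolved in DMSO (0.01% v/v) and added at 0.1–100 µM for 72 h. Parasites were counted in a Neubauer chamber. IC50 (50% growth inhibition) was derived by linear regression of Kc values. Values are averages of four determinations.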

[2] = tested on: Trypanosoma cruzi; experiment: Antitrypanosomal activity against Trypanosoma cruzi Arequipa amastigote forms infected in African green monkey Vero cells incubated for 72 hrs by Giemsa staining based micrscopy; type: functional, organism-based
How it was run: (§2)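 Vero cells (RPMI, 10% inactivated FBS, 37 °C, 5% CO2) were seeded at 1×10^4/well on coverslips and cultured 2 days. They were infected 24 h with metacyclic forms at 10:1. After washing off free parasites, drugs were added at 0.1–100 µM for 72 h. Slides were methanol-fixed and Giemsa-stained; amastigotes were counted in 200 host cells versus untreated. IC50 was calculated.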

[3] = tested on: Trypanosoma cruzi; experiment: Antitrypanosomal activity against Trypanosoma cruzi Arequipa trypomastigote froms infected in mouse blood incubated for 24 hrs by Neubauer chamber based assay; type: functional, organism-based
How it was run: (§3)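 Mouse blood taken at peak parasitemia (day 7) was diluted with uninfected blood to 4×10^6 trypomastigotes/mL, then 1:2 in RPMI 1640. Drugs from DMSO stocks were added at 1, 10, 25, 50 and 100 µM and incubated 24 h at 4–8 °C. Parasites were counted in a Neubauer chamber in triplicate. IC50 was calculated versus control.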

[4] = tested on: Trypanosoma cruzi; experiment: Antitrypanosomal activity against Trypanosoma cruzi Tulahuen epimastigote forms incubated for 72 hrs by hemocytometry; type: functional, organism-based; how it was run: as §1
[5] = tested on: Trypanosoma cruzi; experiment: Antitrypanosomal activity against Trypanosoma cruzi Tulahuen amastigote forms infected in African green monkey Vero cells incubated for 72 hrs by Giemsa staining based micrscopy; type: functional, organism-based; how it was run: as §2
[6] = tested on: Trypanosoma cruzi; experiment: Antitrypanosomal activity against Trypanosoma cruzi Tulahuen trypomastigote froms infected in mouse blood incubated for 24 hrs by Neubauer chamber based assay; type: functional, organism-based; how it was run: as §3
[7] = tested on: Trypanosoma cruzi; experiment: Antitrypanosomal activity against Trypanosoma cruzi SN3 epimastigote forms incubated for 72 hrs by hemocytometry; type: functional, organism-based; settings: SN3, 72 h; how it was run: as §1
[8] = tested on: Trypanosoma cruzi; experiment: Antitrypanosomal activity against Trypanosoma cruzi SN3 amastigote forms infected in African green monkey Vero cells incubated for 72 hrs by Giemsa staining based micrscopy; type: functional, organism-based; how it was run: as §2
[9] = tested on: Trypanosoma cruzi; experiment: Antitrypanosomal activity against Trypanosoma cruzi SN3 trypomastigote froms infected in mouse blood incubated for 24 hrs by Neubauer chamber based assay; type: functional, organism-based; how it was run: as §3
[10] = tested on: Vero; experiment: Cytotoxicity in African green monkey Vero cells incubated for 72 hrs; type: cell-based; settings: Chlorocebus sabaeus

`O=C(CCN1CCN(c2ccc(C(F)(F)F)cc2)CC1)c1ccc2ccccc2c1` showed an IC50 [1] of 1.23 µM, an IC50 [2] of 2.6 µM and an IC50 [3] of 8.3 µM. For the same molecule, the IC50 [4] was 4.2 µM, the IC50 [5] was 20.5 µM and the IC50 [6] was 6.6 µM. For the same molecule, the IC50 [7] was 15.3 µM, the IC50 [8] was 8.3 µM and the IC50 [9] was 36.5 µM. It also gave an IC50 [10] of 30.1 µM.

`O=C(CCN1CCN(c2ccc(Cl)cc2)CC1)c1ccc2c(c1)OCO2` gave an IC50 [1] of 2.5 µM, an IC50 [2] of 1.7 µM and an IC50 [3] of 46.3 µM. For the same molecule, the IC50 [4] was 69.1 µM, the IC50 [5] was 11.2 µM and the IC50 [6] was 29.3 µM. For the same molecule, the IC50 [7] was 12.6 µM, the IC50 [8] was 6.2 µM and the IC50 [9] was 16.8 µM. The IC50 [10] was 0.3 µM.

In the case of `O=C(CCN1CCN(Cc2ccccc2)CC1)c1csc2ccccc12`, the IC50 [1] is reported as 29.7 µM, the IC50 [2] is reported as 31.7 µM and the IC50 [3] is reported as 43.3 µM. The IC50 [4] was 30.1 µM, the IC50 [5] was 21.7 µM and the IC50 [6] was 32.3 µM. The IC50 [7] was 42.5 µM, the IC50 [8] was 18.7 µM and the IC50 [9] was 20.8 µM. It also gave an IC50 [10] of 130 µM.

With `O=C(CCN1CCN(c2ccc(C(F)(F)F)cc2)CC1)c1csc2ccccc12` the IC50 [1] was 21.9 µM, the IC50 [2] was 19.3 µM and the IC50 [3] was 32.3 µM. For the same molecule, the IC50 [4] was 48.2 µM, the IC50 [5] was 8.1 µM and the IC50 [6] was 6.6 µM. The IC50 [7] was 40.6 µM, the IC50 [8] was 21.4 µM and the IC50 [9] was 43.2 µM. It also gave an IC50 [10] of 237 µM.

Work on `COc1cc(Cl)ccc1N1CCN(CCC(=O)c2cc(C)sc2C)CC1` yielded an IC50 [1] of 2.5 µM, an IC50 [2] of 0.8 µM and an IC50 [3] of 0.7 µM. It also gave an IC50 [4] of 4.7 µM, an IC50 [5] of 2 µM and an IC50 [6] of 2.3 µM. For the same molecule, the IC50 [7] was 21.2 µM, the IC50 [8] was 24.2 µM and the IC50 [9] was 37.5 µM. It also gave an IC50 [10] of 138 µM.

`O=C(CCN1CCN(c2ccc([N+](=O)[O-])cc2)CC1)c1csc2ccc(F)cc12` showed an IC50 [1] of 36.6 µM, an IC50 [2] of 19.8 µM and an IC50 [3] of 43.3 µM. It also gave an IC50 [4] of 48.1 µM, an IC50 [5] of 8.8 µM and an IC50 [6] of 52.4 µM. For the same molecule, the IC50 [7] was 39.4 µM, the IC50 [8] was 16.3 µM and the IC50 [9] was 4.1 µM. It also gave an IC50 [10] of 554 µM.

Work on `O=C(CCN1CCN(Cc2cccc(F)c2)CC1)c1csc2ccccc12` yielded an IC50 [1] of 86.7 µM, an IC50 [2] of 22.6 µM and an IC50 [3] of 39.5 µM. For the same molecule, the IC50 [4] was 28.9 µM, the IC50 [5] was 20 µM and the IC50 [6] was 27.3 µM. For the same molecule, the IC50 [7] was 53.9 µM, the IC50 [8] was 32 µM and the IC50 [9] was 86.3 µM. The IC50 [10] was 70.8 µM.

For `O=C(CCN1CCN(c2ccc(Cl)cc2)CC1)c1csc2ccccc12`, the IC50 [1] was 30.6 µM, the IC50 [2] was 25.3 µM and the IC50 [3] was 31.4 µM. For the same molecule, the IC50 [4] was 42.3 µM, the IC50 [5] was 10.1 µM and the IC50 [6] was 12.8 µM. It also gave an IC50 [7] of 23.6 µM, an IC50 [8] of 26.3 µM and an IC50 [9] of 43.2 µM. It also gave an IC50 [10] of 157 µM.

In the case of `O=C(CCN1CCN(c2ccc(F)cc2)CC1)c1ccc2ccccc2c1`, the IC50 [1] is reported as 49 µM, the IC50 [2] is reported as 23.9 µM and the IC50 [3] is reported as 24.6 µM. It also gave an IC50 [4] of 27.6 µM, an IC50 [5] of 20.3 µM and an IC50 [6] of 25.5 µM. It also gave an IC50 [7] of 24.1 µM, an IC50 [8] of 12.4 µM and an IC50 [9] of 10.7 µM. For the same molecule, the IC50 [10] was 103 µM.

With `O=C(CCN1CCN(c2ccc(Cl)cc2)CC1)c1csc2ccc(F)cc12` the IC50 [1] was 28.5 µM, the IC50 [2] was 13.2 µM and the IC50 [3] was 9.6 µM. For the same molecule, the IC50 [4] was 9.6 µM, the IC50 [5] was 14.8 µM and the IC50 [6] was 21.8 µM. For the same molecule, the IC50 [7] was 30.1 µM, the IC50 [8] was 17.6 µM and the IC50 [9] was 19.6 µM. The IC50 [10] was 246 µM.

Molecule `O=C(CCN1CCN(c2ccc(C(F)(F)F)cc2)CC1)c1ccc2c(c1)OCO2` has an IC50 [1] of 50.6 µM, an IC50 [2] of 27.9 µM and an IC50 [3] of 21.8 µM. It also gave an IC50 [4] of 21.8 µM, an IC50 [5] of 17.6 µM and an IC50 [6] of 23.7 µM. For the same molecule, the IC50 [7] was 17.8 µM, the IC50 [8] was 13 µM and the IC50 [9] was 14.2 µM. For the same molecule, the IC50 [10] was 48.7 µM.

`O=C(CCN1CCN(c2ccc([N+](=O)[O-])cc2)CC1)c1ccc2ccccc2c1` was tested, and the IC50 [1] was 3.4 µM, the IC50 [2] was 5.4 µM and the IC50 [3] was 3.9 µM. For the same molecule, the IC50 [4] was 6.9 µM, the IC50 [5] was 8.6 µM and the IC50 [6] was 6.9 µM. The IC50 [7] was 27.7 µM, the IC50 [8] was 20.3 µM and the IC50 [9] was 26.4 µM. It also gave an IC50 [10] of 74.3 µM.

`O=C(CCN1CCN(c2ccc(Cl)cc2)CC1)c1ccsc1` showed an IC50 [1] of 14.1 µM, an IC50 [2] of 10 µM and an IC50 [3] of 46.9 µM. For the same molecule, the IC50 [4] was 28 µM, the IC50 [5] was 7.7 µM and the IC50 [6] was 22.3 µM. It also gave an IC50 [7] of 24.1 µM, an IC50 [8] of 16.3 µM and an IC50 [9] of 21.8 µM. The IC50 [10] was 65.8 µM.
